Compounds with a hit are over-represented: about 3.4% of the library has one in this group of screens.
m5-HT2A agonist: agonists of mouse serotonin 5-HT2A receptor (HTR2A); CHO-K1 mHTR2A beta-arrestin complementation, luminescence; percent of 30 µM serotonin response; AID 624169; 360,000 tested, 0.66% active; activation, % at 7.6 µM; P35363;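 active = activation above a run cutoff, the mean activation of all tested compounds plus 3 SD, cut at about 14% in these data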;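 also: 0% = plate median of compound wells and 100% = 30 µM serotonin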
ANO1 block: blocks the mouse calcium-activated chloride channel TMEM16A; HEK293 TMEM16A/YFP iodide influx fluorescence, ionomycin; Q8BHY3; 310,000 tested, 1.2% active; normalized B-score (activity score, 25-100; higher = stronger inhibition) at 10 µM;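 active = ratio plate-corrected score three or more library SD toward inhibition, starting fluorescence score within five deviations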;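 also: score derived from kinetic fluorescence span divided by baseline fluorescence per well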
MC4R ag barr: human MC4R agonism via beta-arrestin | activation, % at 8.9 µM | P32245 | U2OS MC4R beta-arrestin complementation, luminescence; percent of melanotan II response, DMSO zero | AID 540308 | 360,000 tested, 0.98% active;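 active = activation above a per-plate cutoff, the mean activation of sample wells on that plate plus 3 SD, cut at about 8% in these data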
Target sequence (P32245 whole entry, looked up): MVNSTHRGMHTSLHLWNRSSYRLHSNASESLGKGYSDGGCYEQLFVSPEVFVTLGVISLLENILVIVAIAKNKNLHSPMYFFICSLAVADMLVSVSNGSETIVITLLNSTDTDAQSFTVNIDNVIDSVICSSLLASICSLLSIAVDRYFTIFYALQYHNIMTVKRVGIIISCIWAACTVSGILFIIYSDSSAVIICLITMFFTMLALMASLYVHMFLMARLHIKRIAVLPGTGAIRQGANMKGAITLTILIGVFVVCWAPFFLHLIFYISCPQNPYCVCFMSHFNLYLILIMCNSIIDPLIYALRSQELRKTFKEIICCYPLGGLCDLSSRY
TMEM16A act: mouse TMEM16A channel activation, primary screen; B-score at 10 µM; 340,000 tested, 0.3% active; Q8BHY3; HEK293 TMEM16A/YFP-H148Q/I152L, iodide quench fluorescence; active compounds read low; AID 623877;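 active = fluorescence-ratio B-score plate-corrected deviation score at least 3 library SD below zero, with starting fluorescence score within 5 deviations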;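 also: channel opened by trigger with iodide after compound preincubation; score built on the fluorescence ratio of max minus min over baseline; more negative score means more quench and so TMEM16A activation or potentiation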
MC4R antagonist: antagonists of human melanocortin 4 receptor (MC4R) | MC4R-expressing cells, MTII-stimulated cAMP, LANCE TR-FRET | inhibition, % at 6.5 µM | 360,000 tested, 0.48% active | AID 540295;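 active = inhibition above its plate's cutoff, the mean of tested wells on that plate plus 3 SD, cut at about 29% in these data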;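 also: 0% = Melanotan II alone and 100% = Melanotan II plus saturating MCL0020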
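Material – human MC4R-expressing U2OS cells · Repeats – no replicates · Detection – TR-FRET with Eu-cAMP and labeled anti-cAMP, 671 nm · Times – compound 30 min, challenge 1 h, detection 1 h · Compound – single nominal compound dose of 6.5 µM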
beta cell repl: inducers of beta-cell replication in MIN6 cells; proliferation, % at 10 µM; 330,000 tested, 0.29% active; MIN6 cells proliferation, ATPlite luminescence, 48 h; cells starved in 0.2% serum; 100% = growth in 10% serum;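 active = compounds whose signal lies at least 3.5 SD above the mean of all wells on their plate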;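 also: 0% = DMSO-treated cells in low-serum medium and 100% = 10% serum control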
* = called active by the depositor.

What do the screens show for `Cc1ccccc1NC(=O)CSc1nnc(-c2ccco2)c(-c2ccco2)n1`?
m5-HT2A agonist: -0.9; ANO1 block: 25*; MC4R ag barr: -1.8; TMEM16A act: inactive; MC4R antagonist: 2.2; beta cell repl: -0.4

What do the screens show for `COC(=O)/C(=C(/F)Sc1cc(C)c(O)c(C)c1)C(F)(F)F`?
m5-HT2A agonist: 16.0*; ANO1 block: inactive; MC4R ag barr: 2.9; TMEM16A act: inactive; MC4R antagonist: 12.9; beta cell repl: -6.5

What do the screens show for `COc1ccc(/C=N/NC(=O)c2ccc(Cl)cc2)cc1Cn1cc(Cl)cn1`?
m5-HT2A agonist: 1.0; ANO1 block: inactive; MC4R ag barr: 8.7*; TMEM16A act: inactive; MC4R antagonist: 0.0; beta cell repl: 2.7

How did O=C(/C=C/c1cccs1)c1ccc(NC(=O)c2cccc(Br)c2)cc1 do in these assays?
m5-HT2A agonist: -2.1; ANO1 block: inactive; MC4R ag barr: 3.3; TMEM16A act: inactive; MC4R antagonist: 8.2; beta cell repl: -4.6

Results for O=C(C1CCCN1S(=O)(=O)c1cccc2nsnc12)N1CCCCC1 (stereo unspecified) ?
m5-HT2A agonist: -0.4; ANO1 block: 25*; MC4R ag barr: -1.4; TMEM16A act: inactive; MC4R antagonist: 4.5; beta cell repl: -0.6

How did Cc1cc(OCc2cc(C(=O)N(C)C(C)c3ccccn3)no2)cc(C)c1Cl (stereo unspecified) do in these assays?
m5-HT2A agonist: -4.0; ANO1 block: inactive; MC4R ag barr: 0.7; TMEM16A act: inactive; MC4R antagonist: 11.8; beta cell repl: -3.1

How did Cc1ccc(S(=O)(=O)/N=C2/NC(=O)/C(=C/c3ccc(Br)o3)S2)cc1 do in these assays?
m5-HT2A agonist: 0.0; ANO1 block: 25*; MC4R ag barr: 1.8; TMEM16A act: inactive; MC4R antagonist: 2.7; beta cell repl: 0.0

How did Cc1nnc(SCC(=O)N2CCN(S(=O)(=O)c3ccc(Cl)cc3)CC2)n(N)c1=O do in these assays?
m5-HT2A agonist: -1.3; ANO1 block: inactive; MC4R ag barr: -1.1; TMEM16A act: -16.6*; MC4R antagonist: 16.0; beta cell repl: 1.2

Results for O=C(CN1CCC(Cc2ccccc2)CC1)NC(=O)NCc1ccccc1 ?
m5-HT2A agonist: -4.3; ANO1 block: inactive; MC4R ag barr: 9.6*; TMEM16A act: inactive; MC4R antagonist: 8.6; beta cell repl: 0.0

What do the screens show for `CCc1ccccc1NC(=O)c1cccc(NC(=O)/C=C/c2ccco2)c1`?
m5-HT2A agonist: -0.6; ANO1 block: 25*; MC4R ag barr: -0.8; TMEM16A act: inactive; MC4R antagonist: 10.9; beta cell repl: -4.2

How did O=c1oc2ccccc2c(Nc2cc3ccccc3cc2O)c1[N+](=O)[O-] do in these assays?
m5-HT2A agonist: -0.5; ANO1 block: 100*; MC4R ag barr: -0.5; TMEM16A act: inactive; MC4R antagonist: -21.6; beta cell repl: -2.8

Results for CCOC(=O)c1c(C)[nH]c(C(=O)N2CCC(C(=O)OCC)CC2)c1C ?
m5-HT2A agonist: 9.6; ANO1 block: inactive; MC4R ag barr: -2.2; TMEM16A act: inactive; MC4R antagonist: 7.7; beta cell repl: -1.6

What do the screens show for `CC(C)(C)OC(=O)N1CCC(NC(=O)c2[nH]c(C(F)(F)F)nc2-c2ccccc2)CC1`?
m5-HT2A agonist: 5.3

Results for Cc1ccc2nc(N3C(=O)C(O)=C(C(=O)c4ccco4)C3c3ccc(O)cc3)sc2c1 (stereo unspecified) ?
m5-HT2A agonist: -0.6; ANO1 block: 25*; MC4R ag barr: 0.1; TMEM16A act: inactive; MC4R antagonist: 4.3; beta cell repl: -3.2

Results for Cc1cccc(NC(=S)NNC(=O)c2cccc([N+](=O)[O-])c2)c1 ?
m5-HT2A agonist: 5.5; ANO1 block: 25*; MC4R ag barr: -1.1; TMEM16A act: inactive; MC4R antagonist: 1.3; beta cell repl: 3.3

Results for O=C(O)CCc1c(C(=O)O)[nH]c2ccccc12 ?
m5-HT2A agonist: 1.1; ANO1 block: inactive; MC4R ag barr: 2.6; TMEM16A act: -15.8*; MC4R antagonist: 2.8; beta cell repl: -2.5

How did CN(c1ccc(OCC(=O)OCC(=O)Nc2ccc(OC(F)F)cc2)cc1)S(=O)(=O)c1cccs1 do in these assays?
m5-HT2A agonist: 1.1; MC4R ag barr: -2.1; TMEM16A act: inactive; MC4R antagonist: 9.1; beta cell repl: -2.4

Results for Cc1ccc(CNc2oc(COc3ccccc3Cl)nc2C#N)cc1 ?
m5-HT2A agonist: 1.8; ANO1 block: inactive; MC4R ag barr: 9.5*; TMEM16A act: inactive; MC4R antagonist: 3.4; beta cell repl: -1.4

Results for Cc1cc(NC(=O)CSc2nnc(-c3c[nH]c4ccccc34)n2-c2ccc(Cl)cc2)no1 ?
m5-HT2A agonist: -2.7; ANO1 block: inactive; MC4R ag barr: 12.5*; TMEM16A act: inactive; MC4R antagonist: 6.5; beta cell repl: -1.2

How did CCOc1ccc(S(=O)(=O)NC(C)(C)C)cc1-c1nc2c(C(C)(C)C)nn(C)c2c(=O)[nH]1 do in these assays?
m5-HT2A agonist: -0.5; ANO1 block: inactive; MC4R ag barr: -0.4; TMEM16A act: -13.8*; MC4R antagonist: 2.8; beta cell repl: -4.0

What do the screens show for `Cc1cc2nc(-c3ccc(C#N)cc3)c(Cc3ccsc3)n2c(C)c1Br`?
m5-HT2A agonist: -3.8

What do the screens show for `CCn1c(SCC(=O)Nc2ccc3c(c2)OCO3)nnc1C(C)C`?
m5-HT2A agonist: 6.9; ANO1 block: inactive; MC4R ag barr: 1.8; TMEM16A act: inactive; MC4R antagonist: 10.7; beta cell repl: 0.0

Results for CN(C)c1ncnc2c1ncn2[C@H]1CN(Cc2cccs2)C[C@@H](CO)O1 ?
m5-HT2A agonist: -4.7; MC4R ag barr: -2.2; MC4R antagonist: -12.6

How did CNc1nc(SCc2ccc(C)cc2)nc2c1CCCC2 do in these assays?
m5-HT2A agonist: -6.4; ANO1 block: 100*; MC4R ag barr: 1.5; TMEM16A act: inactive; MC4R antagonist: 7.4; beta cell repl: -4.9

What do the screens show for `CC(=O)N(C(C)=O)c1ccc2c(c1)OCCO2`?
m5-HT2A agonist: 2.4; MC4R ag barr: -0.5; MC4R antagonist: 12.5

Assay outcomes as filed in PubChem.
